Data on 18 molecules can be found in PMC9064907 (RSC Advances, 2019).

For experiment [1], the system named is HCT-116 (human colorectal carcinoma). Put plainly: MTT cytotoxicity assay, HCT-116. The class given is cell-based. Conditions: for IC50: read-out: IC50 (µM) ± SD HCT-116; for Therapeutic index (TI) HCT-116: TI = IC50 against normal cells (RPE-1)/IC50 against cancer cells (HCT-116). The method, boiled down:
(§1)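 Cells were kept in DMEM with 10% heat-inactivated FBS and penicillin/streptomycin at 37 °C under 5% CO2. MTT (2.5 mg mL−1) was added for 4 h, formazan dissolved in DMSO and A570 read. Viability is % of untreated control. Triplicates were repeated on three days; mean ± SD; IC50 by probit analysis.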
Background: Formazan colour is commonly taken as a measure of viable cells.

Experiment [2] deals with MCF-7 (human breast adenocarcinoma). Put plainly: MTT cytotoxicity assay, MCF-7. The class given is cell-based. Conditions: for IC50: read-out: IC50 (µM) ± SD MCF-7; for Therapeutic index (TI) MCF-7: TI = IC50 against normal cells (RPE-1)/IC50 against cancer cells (MCF-7). The method, boiled down: as §1
Experiment [3] deals with RPE-1 (human normal Retina pigmented epithelium). Description: MTT cytotoxicity assay, RPE-1 normal cells. The class given is cell-based. Conditions: read-out: IC50 (µM) ± SD RPE-1. The method, boiled down:
as §1

Experiment [4] relates to MCF-7 cells. Description: Apoptosis quantification by flow cytometry. The class given is cell-based, human. Conditions: MCF-7, treated at IC50 (2: 18.7 µM; 14: 15.6 µM), 24 h; for apoptosis percentage, early apoptosis: control 1.84 ± 0.63; for apoptosis percentage, late apoptosis: control 2.94 ± 0.5%. In general terms: In flow cytometry, cells or beads pass a laser one at a time.

The test system of experiment [5] is MCF-7 cells. Put plainly: Apoptosis detection by fluorescent Hoechst 33258 staining. The experiment is classed as cell-based, human. The conditions noted are these: MCF-7, treated at IC50 (2: 18.7 µM; 14: 15.6 µM), 24 h.
Where [6] appears, read: MTT assay, 48 h, normal RPE-1 cells.

Like-named read-outs stand apart in the source and are kept apart here.

On to `CSc1nc(N)n(-c2ccc(C(=O)O)cc2)n1` [Compound 1, 4-(5-Amino-3-(methylthio)-1H-1,2,4-triazol-1-yl)benzoic acid], for which the IC50 in experiment [1] (Homo sapiens, HCT-116, 48 h) stood at 41.8 ± 6.5 µM; in experiment [2] (Homo sapiens, MCF7, 48 h), 32.9 ± 5.3 µM; in experiment [3] (Homo sapiens, RPE-1, 48 h), 61 ± 13.9 µM. Besides, the “Therapeutic index (TI) HCT-116” value in experiment [1] came to 1.5. The “Therapeutic index (TI) MCF-7” value in experiment [2] was found to be 1.9.
As for `Nc1nc(Oc2ccccc2)nn1-c1ccc(C(=O)O)cc1` [Compound 2, 4-(5-Amino-3-phenoxy-1H-1,2,4-triazol-1-yl)benzoic acid], the IC50 came out at 25.7 ± 4.1 µM in experiment [1] (Homo sapiens, HCT-116, 48 h); 18.7 ± 3.5 µM in experiment [2] (Homo sapiens, MCF7, 48 h); 61.2 ± 10.9 µM in experiment [3] (Homo sapiens, RPE-1, 48 h). The “Therapeutic index (TI) HCT-116” value in experiment [1] was determined as 2.4. Moreover, the “Therapeutic index (TI) MCF-7” value in experiment [2] was 3.3. Also, the “apoptosis percentage, early apoptosis” value in the experiment on MCF-7 cells [4] turned out to be 17.82 ± 1.30%. The “apoptosis percentage, late apoptosis” value in the experiment on MCF-7 cells [4] came out at 24.91 ± 1.98%. The “Nuclear morphological changes (Hoechst 33258)” value in the experiment with MCF-7 cells [5] was “DNA fragmentation and typical marks of apoptosis are evident”.
Take `CSc1nc(/N=C/c2cc(C)ccc2O)n(-c2ccc(C(=O)O)cc2)n1` [Compound 3, (E)-4-(5-((2-Hydroxy-5-methylbenzylidene)amino)-3-(methylthio)-1H-1,2,4-triazol-1-yl)benzoic acid]: the IC50 in experiment [1] (Homo sapiens, HCT-116, 48 h) was determined as 36 ± 6.1 µM; in experiment [2] (Homo sapiens, MCF7, 48 h) it was 23.9 ± 1.6 µM; in experiment [3] (Homo sapiens, RPE-1, 48 h), 43.9 ± 10.5 µM. Further, the “Therapeutic index (TI) HCT-116” value in experiment [1] was determined as 1.2. Further, in experiment [2], the “Therapeutic index (TI) MCF-7” value is 1.8.
For the molecule `COc1ccc(O)c(/C=N/c2nc(SC)nn2-c2ccc(C(=O)O)cc2)c1` [Compound 4, (E)-4-(5-((2-Hydroxy-5-methoxybenzylidene)amino)-3-(methylthio)-1H-1,2,4-triazol-1-yl)benzoic acid], the IC50 came out at 35.2 ± 5.2 µM in experiment [1] (Homo sapiens, HCT-116, 48 h); 27.3 ± 4.2 µM in experiment [2] (Homo sapiens, MCF7, 48 h); 55.3 ± 11.1 µM in experiment [3] (Homo sapiens, RPE-1, 48 h). In addition, in experiment [1], the “Therapeutic index (TI) HCT-116” value is listed as 1.6. Moreover, in experiment [2], the “Therapeutic index (TI) MCF-7” value turned out to be 2.0.
On to `CSc1nc(/N=C/c2cc([N+](=O)[O-])ccc2O)n(-c2ccc(C(=O)O)cc2)n1` [Compound 5, (E)-4-(5-((2-Hydroxy-5-nitrobenzylidene)amino)-3-(methylthio)-1H-1,2,4-triazol-1-yl)benzoic acid], for which the IC50 in experiment [1] (Homo sapiens, HCT-116, 48 h) is 24 ± 4.5 µM; in experiment [2] (Homo sapiens, MCF7, 48 h), 20 ± 4.1 µM; in experiment [3] (Homo sapiens, RPE-1, 48 h), 60.2 ± 12.8 µM. In addition, the “Therapeutic index (TI) HCT-116” value in experiment [1] stood at 2.5. The “Therapeutic index (TI) MCF-7” value in experiment [2] was 3.0.
The matching figures for `CSc1nc(/N=C/c2cc(Br)ccc2O)n(-c2ccc(C(=O)O)cc2)n1` [Compound 6, (E)-4-(5-((5-Bromo-2-hydroxybenzylidene)amino)-3-(methylthio)-1H-1,2,4-triazol-1-yl)benzoic acid]: 37.6 ± 6.4 µM, 31.3 ± 5.1 µM, 59.4 ± 11.7 µM, 1.6 and 1.9.
The matching figures for `COc1cc(/C=N/c2nc(SC)nn2-c2ccc(C(=O)O)cc2)ccc1O` [Compound 7, (E)-4-(5-((4-Hydroxy-3-methoxybenzylidene)amino)-3-(methylthio)-1H-1,2,4-triazol-1-yl)benzoic acid]: 29.8 ± 4.2 µM, 29.4 ± 5.3 µM, 61.1 ± 12.5 µM, 2.1 and 2.1.
Consider `CSc1nc(/N=C/c2cccc(O)c2)n(-c2ccc(C(=O)O)cc2)n1` [Compound 8, (E)-4-(5-((3-Hydroxybenzylidene)amino)-3-(methylthio)-1H-1,2,4-triazol-1-yl)benzoic acid], for which the IC50 is 34.6 ± 6.1 µM in experiment [1] (Homo sapiens, HCT-116, 48 h); 31.2 ± 5.6 µM in experiment [2] (Homo sapiens, MCF7, 48 h); 70.1 ± 15.3 µM in experiment [3] (Homo sapiens, RPE-1, 48 h). Also, the “Therapeutic index (TI) HCT-116” value in experiment [1] is 2.0. Moreover, the “Therapeutic index (TI) MCF-7” value in experiment [2] was found to be 2.2.
Regarding `CSc1nc(/N=C/c2ccc(O)cc2)n(-c2ccc(C(=O)O)cc2)n1` [Compound 9, (E)-4-(5-((4-Hydroxybenzylidene)amino)-3-(methylthio)-1H-1,2,4-triazol-1-yl)benzoic acid], the IC50 in experiment [1] (Homo sapiens, HCT-116, 48 h) turned out to be 39.1 ± 5.6 µM; in experiment [2] (Homo sapiens, MCF7, 48 h) it was 34.8 ± 5.5 µM; in experiment [3] (Homo sapiens, RPE-1, 48 h), 68 ± 16.7 µM. Further, the “Therapeutic index (TI) HCT-116” value in experiment [1] is reported as 1.7. For the same molecule, in experiment [2], the “Therapeutic index (TI) MCF-7” value was found to be 2.0.
With `Cc1ccc(O)c(/C=N/c2nc(Oc3ccccc3)nn2-c2ccc(C(=O)O)cc2)c1` [Compound 10, (E)-4-(5-((2-Hydroxy-5-methylbenzylidene)amino)-3-phenoxy-1H-1,2,4-triazol-1-yl)benzoic acid], the IC50 in experiment [1] (Homo sapiens, HCT-116, 48 h) worked out at 33.7 ± 5.2 µM; in experiment [2] (Homo sapiens, MCF7, 48 h), 30.3 ± 5.3 µM; in experiment [3] (Homo sapiens, RPE-1, 48 h), 74 ± 16.5 µM. Further, in experiment [1], the “Therapeutic index (TI) HCT-116” value is 2.2. Moreover, the “Therapeutic index (TI) MCF-7” value in experiment [2] was determined as 2.4.
For the molecule `COc1ccc(O)c(/C=N/c2nc(Oc3ccccc3)nn2-c2ccc(C(=O)O)cc2)c1` [Compound 11, (E)-4-(5-((2-Hydroxy-5-methoxybenzylidene)amino)-3-phenoxy-1H-1,2,4-triazol-1-yl)benzoic acid], the IC50 in experiment [1] (Homo sapiens, HCT-116, 48 h) came to 33.1 ± 4.4 µM; in experiment [2] (Homo sapiens, MCF7, 48 h) it was 27.5 ± 4.1 µM; in experiment [3] (Homo sapiens, RPE-1, 48 h), 58.5 ± 10.7 µM. Also, the “Therapeutic index (TI) HCT-116” value in experiment [1] is 1.8. The “Therapeutic index (TI) MCF-7” value in experiment [2] is given as 2.1.
Taken in the same sequence, the figures for `O=C(O)c1ccc(-n2nc(Oc3ccccc3)nc2/N=C/c2cc([N+](=O)[O-])ccc2O)cc1` [Compound 12, (E)-4-(5-((2-Hydroxy-5-nitrobenzylidene)amino)-3-phenoxy-1H-1,2,4-triazol-1-yl)benzoic acid] were 26.8 ± 4.5 µM, 21.6 ± 3.1 µM, 62.8 ± 13.9 µM, 2.3 and 2.9.
Consider `CSc1nc(NC(=S)NCc2ccccc2)n(-c2ccc(C(=O)O)cc2)n1` [Compound 13, 4-(3-(Methylthio)-5-(3-benzylylthioureido)-1H-1,2,4-triazol-1-yl)benzoic acid], for which, in experiment [1], the “Therapeutic index (TI) HCT-116” value is 2.1. In addition, the IC50 in experiment [1] (MTT assay, 48 h, HCT-116) is 30.1 ± 4.1 µM; in experiment [2] (MTT assay, 48 h, MCF-7), 23.4 ± 4.6 µM; in experiment [3] (setting [6]), 63.9 ± 13.5 µM. In addition, the “Therapeutic index (TI) MCF-7” value in experiment [2] came out at 2.7.
`CSc1nc(NC(=S)NCCc2ccccc2)n(-c2ccc(C(=O)O)cc2)n1` [Compound 14, 4-(3-(Methylthio)-5-(3-phenethylthioureido)-1H-1,2,4-triazol-1-yl)benzoic acid]: the IC50 in experiment [1] (Homo sapiens, HCT-116, 48 h) stood at 28.3 ± 5.2 µM; in experiment [2] (Homo sapiens, MCF7, 48 h), 15.6 ± 2.2 µM; in experiment [3] (Homo sapiens, RPE-1, 48 h), 45.8 ± 8.9 µM. The “Therapeutic index (TI) HCT-116” value in experiment [1] is 1.6. The “Therapeutic index (TI) MCF-7” value in experiment [2] was 2.9. In addition, in the experiment with MCF-7 cells [4], the “apoptosis percentage, early apoptosis” value worked out at 29.11 ± 1.44%. The “apoptosis percentage, late apoptosis” value with MCF-7 cells [4] worked out at 45.47 ± 2.10%. Besides, the “Nuclear morphological changes (Hoechst 33258)” value in the experiment with MCF-7 cells [5] is “DNA fragmentation and typical marks of apoptosis are evident”.
Turning to `O=C(O)c1ccc(-n2nc(Oc3ccccc3)nc2NC(=S)NCc2ccccc2)cc1` [Compound 15, 4-(5-(3-Benzylylthioureido)(3-phenoxy)-1H-1,2,4-triazol-1-yl)benzoic acid], in experiment [1], the “Therapeutic index (TI) HCT-116” value was determined as 3.8. Besides, the IC50 in experiment [1] (MTT assay, 48 h, HCT-116) was 23.9 ± 4.5 µM; in experiment [2] (MTT assay, 48 h, MCF-7) it was 24 ± 4.3 µM; in experiment [3] (setting [6]), 91.6 ± 15.9 µM. In addition, the “Therapeutic index (TI) MCF-7” value in experiment [2] was determined as 3.8.
Regarding `COC(=O)c1ccc(-n2nc(SC)nc2N)cc1` [Compound 16, methyl 4-(5-amino-3-(methylthio)-1H-1,2,4-triazol-1-yl)benzoate], the IC50 amounted to 37.3 ± 6.1 µM in experiment [1] (Homo sapiens, HCT-116, 48 h); 23.4 ± 3.5 µM in experiment [2] (Homo sapiens, MCF7, 48 h); 39.1 ± 9.9 µM in experiment [3] (Homo sapiens, RPE-1, 48 h). Further, in experiment [1], the “Therapeutic index (TI) HCT-116” value came out at 1.0. Further, the “Therapeutic index (TI) MCF-7” value in experiment [2] is given as 1.7.
Taken in the same sequence, the figures for `CS(=O)(=O)c1nc(N)n(-c2ccc(C(=O)O)cc2)n1` [Compound 17, 4-(5-amino-3-(methylsulfonyl)-1H-1,2,4-triazol-1-yl) benzoic acid] were 34.2 ± 5.2 µM, 21.9 ± 4.2 µM, 48.5 ± 9.8 µM, 1.4 and 2.2.
For the molecule `COc1cccc2c1C(=O)c1c(O)c3c(c(O)c1C2=O)C[C@@](O)(C(=O)CO)C[C@@H]3O[C@H]1C[C@H](N)[C@H](O)[C@H](C)O1` [Doxorubicin, reference compound], the IC50 in experiment [1] (Homo sapiens, HCT-116, 48 h) was found to be 22.6 ± 3.9 µM; in experiment [2] (Homo sapiens, MCF7, 48 h) it was 19.7 ± 3.1 µM; in experiment [3] (Homo sapiens, RPE-1, 48 h), 64 ± 13.2 µM. Besides, in experiment [1], the “Therapeutic index (TI) HCT-116” value is 2.8. For the same molecule, the “Therapeutic index (TI) MCF-7” value in experiment [2] stood at 3.3.

One may read the IC50 as the concentration that inhibits the measured activity by half.
